# From PubChem
# Shown are actives, neighbours in structure and some others; about 9.6% of the full set was active somewhere.
# Lmaj promast: inhibitors of Leishmania major promastigote growth | 200,000 tested, 9% active | Leishmania major promastigotes, resazurin fluorescence viability | inhibition, % at 10 µM; in the data active means inhibition above about 50%;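 further: promastigotes grown with compound for 44 hours at 28 °C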
# PMI act hi M6P: activators of human phosphomannose isomerase at near-saturating mannose 6-phosphate; activation factor at 20 µM; AID 1216; 190,000 tested, 0.34% active; coupled PMI enzyme assay, resazurin fluorescence, 20 min; stronger effect = higher value; 1 = untreated enzyme, 0 = substrate-free blank; P34949;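 active means activation factor of 2 or more at 20 µM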
# Target sequence (P34949 whole entry, looked up): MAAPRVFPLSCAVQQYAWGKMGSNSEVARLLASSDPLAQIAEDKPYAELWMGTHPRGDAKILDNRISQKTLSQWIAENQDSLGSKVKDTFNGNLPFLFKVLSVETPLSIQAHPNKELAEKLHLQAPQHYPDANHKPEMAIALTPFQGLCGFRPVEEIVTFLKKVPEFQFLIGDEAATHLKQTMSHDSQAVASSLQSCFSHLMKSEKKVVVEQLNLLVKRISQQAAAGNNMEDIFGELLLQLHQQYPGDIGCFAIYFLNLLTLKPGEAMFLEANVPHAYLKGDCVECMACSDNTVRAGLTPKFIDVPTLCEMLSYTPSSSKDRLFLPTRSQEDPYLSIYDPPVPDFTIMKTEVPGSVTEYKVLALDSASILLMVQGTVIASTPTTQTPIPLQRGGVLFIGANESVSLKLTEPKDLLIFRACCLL
#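 test system = human PMI in coupled enzyme assay | medium = HEPES-buffered pH 7.4 with magnesium and detergent | also added = 1.0 mM mannose-6-phosphate substrate with 0.22 mM NADP+ | compound = 20 µM single dose | times = 20 min incubation at room temperature | measured by = resorufin fluorescence (Ex 544/Em 590 nm) from resazurin via diaphorase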
# PTEN del growth: PTEN-deleted cell growth suppression; HCT116 PTEN-null viability, CellTiter-Glo, 60 h; stronger effect = lower value; viability, % at 10 µM; 140,000 tested, 1.2% active; AID 827;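 active means viability at or below a set limit, 4 SD under the median of all tested compounds, cut at about 3.7% in these data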;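 further: PTEN knockout HCT116 line with beta catenin targeted HCT116 as companion control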
# PMI act: phosphomannose isomerase (human) activation | P34949 | purified human PMI, coupled resazurin fluorescence, 20 min; stronger effect = higher value; 1 = vehicle control, 0 substrate-free wells | activation factor at 20 µM | 190,000 tested, 0.005% active;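 active means activation factor of 2 or more at 20 µM, relative to plate controls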
# bCat KO growth: beta-catenin-lacking colon tumor cell growth suppression | HCT116 beta-catenin knockout viability, CellTiter-Glo, 60 h; stronger effect = lower value | viability, % at 10 µM | 140,000 tested, 1.5% active | AID 818;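 active means viability at or under a set limit, the compound median less 4 SD, cut at about 6% in these data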;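 further: 0% = Hyamine 1622 control at 20 µM and 100% = untreated cell control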
# An asterisk follows results filed as active; nt = no result shown.
SMILES,Lmaj promast,PMI act hi M6P,PTEN del growth,PMI act,bCat KO growth
CCCC(=O)NC(C)c1nc2ccccc2n1C(C)C (configuration not stated),-7,0.9,108,0.9,97
COc1ccc(N2CCN(C(=O)CCCN3C(=O)c4cccc5cccc(c45)C3=O)CC2)cc1,98*,1.1,90,0.9,87
C=CCNC(=O)c1ccccc1NC(=O)c1ccc(Cl)c(S(=O)(=O)Nc2ccccc2)c1,58*,0.8,36,0.8,44
CC1CCCN(C(C(=O)NC2CCCCC2)c2cc3c(cc2[N+](=O)[O-])OCO3)C1 (configuration not stated),95*,0.6,49,0.7,56
CCOC(=O)Nc1nnc(-c2ccc(OC)c(OC)c2)s1,5,0.9,92,1,89
O=C(CCN1CCCCCC1)c1ccccc1,88*,1.2,90,1.1,92
O=C(NCc1ccco1)NC1CCCCC1,-1,1.1,86,1.1,89
COc1ccc(NC(=O)N2CCC(n3nnc4cc(C)ccc43)CC2)cc1,2,0.8,91,0.9,97
CCN(CC)c1ccc2cc(C(=O)NNC(=O)c3ccc(S(=O)(=O)N4CCCCC4)cc3)c(=O)oc2c1,92*,0.9,64,0.9,54
COCCn1c(=NC(=O)c2cc(Cl)sc2Cl)sc2cc(S(N)(=O)=O)ccc21,1,0.9,2.3*,0.8,8
Cc1[nH]c2c(C)cccc2c1CCNC(=O)c1ccc2c(c1[N+](=O)[O-])C(=O)c1ccccc1C2=O,100*,0.4,2.0*,0.8,2.1*
C(=N\Nc1nc2ccccc2[nH]1)/C1CCCCC1,68*,0.9,nt,1,nt
CN(C(=O)c1ccc(S(=O)(=O)c2cccc(Cl)c2)c([N+](=O)[O-])c1)C1CCCCC1,100*,0.9,5,0.9,7
C/C(=N\O)c1ccc2c3ccccc3n(C)c2c1,5,0.9,88,0.9,84
O=C(c1ccc(-c2ccc([N+](=O)[O-])cc2)o1)N1CCCCC1,100*,0.8,11,0.8,12
O=C(Cn1cc(CCO)nn1)N1CCNCC1,-5,1.1,nt,1.1,nt
O=S(=O)(c1cccc(F)c1)N1CCN(Cc2ccc3c(c2)OCO3)CC1,74*,1,90,1,96
O=C(CC(Nc1ccccc1Cl)C(=O)O)c1ccccc1 (configuration not stated),3,1,nt,1,nt
O=C(c1ccoc1)N1CCC(CO)(CCc2ccccc2)CC1,-4,0.9,nt,0.9,nt
CCN(CC)S(=O)(=O)c1ccc(C(=O)NCc2cccs2)cc1,3,1,98,1,94
COc1ccccc1N1CCN(C2CCN(S(=O)(=O)c3ccc4ccccc4c3)CC2)CC1,55*,1,58,0.9,59
CCCCNCCCOc1cccc(Cl)c1Cl,100*,0.9,62,1,45
CCC(C(=O)c1ccccc1)N(C(=O)c1ccccc1Cl)N1C(=O)C2C3C=CC(C3)C2C1=O (configuration not stated),27,0.9,81,1,88
O=C(Nc1ccn(-c2ccccc2)n1)c1ccc(S(=O)(=O)N2CCCCCC2)cc1,66*,0.9,23,0.9,20
COc1cc2c(cc1OC)CN(Cc1cc(=O)oc3c(C)c(C)ccc13)CC2,6,1.8,84,1.5,89
SMILES,Lmaj promast,PMI act hi M6P,PTEN del growth,PMI act,bCat KO growth
CN(C)S(=O)(=O)c1ccc(C(=O)OCC(=O)NCc2ccco2)cc1,8,0.9,nt,1,nt
COC(=O)c1ccc(-c2noc(CN(Cc3ccncc3)CC3CCCO3)n2)cc1 (configuration not stated),71*,nt,nt,nt,nt
OC(CN1CCN(Cc2ccc3c(c2)OCO3)CC1)c1c[nH]c2ccccc12 (configuration not stated),91*,1,16,1,11
Cc1ccc(C)n1NC(=O)c1cccc(Cl)c1,92*,1.1,93,1,90
O=C(COC(=O)c1cc([N+](=O)[O-])ccc1NCCO)c1ccccc1,1,0.7,104,0.9,91
O=C(NCCc1ccccc1)c1ccc2nc(-c3ccco3)c(-c3ccco3)nc2c1,72*,1.1,87,1.1,95
CC(=O)c1c(C)oc2ccc(NS(=O)(=O)c3cccs3)cc12,-2,0.9,nt,0.9,nt
CN(CC(O)COCc1cccs1)C1CCCCC1 (configuration not stated),-11,1.1,91,1,91
O=C(c1ccc2c3c(cccc13)CC2)C1CCCN(Cc2ccncc2)C1 (configuration not stated),97*,1,nt,1,nt
COc1cc(NC(=O)Cn2nc(C(F)(F)F)c(Br)c2C)cc([N+](=O)[O-])c1,98*,1,28,0.9,40
CCOC(=O)c1sc(Nc2ccccc2)nc1C,1,0.9,92,1,96
CCC1CCc2c(sc(NC(=O)CSc3nc(-c4ccco4)cc(C(F)(F)F)n3)c2C#N)C1 (configuration not stated),-4,0.9,92,0.9,93
COC(=O)C1=C(O)/C(=C\c2sccc2C)N=C1C,54*,0.9,93,0.9,94
Cc1ccc(C(=O)N[C@H](C(=O)Nc2cc(Cl)cc(Cl)c2)C(C)C)cc1,-3,1.1,87,1,90
C=CCn1c(C)cc(C(=O)COc2ccc(S(=O)(=O)N3CCCC3)cc2[N+](=O)[O-])c1C,86*,0.9,13,0.7,13
CCN(CC)S(=O)(=O)c1ccc(/C=C/C(=O)OCC(=O)Nc2ccc(S(N)(=O)=O)cc2)cc1,-4,1,86,0.3,82
Cc1cccc(C2c3[nH]c4ccccc4c3CCN2C(=O)Cc2n[nH]c(C)n2)n1 (configuration not stated),4,1,nt,1,nt
Cc1ccc(-n2c(Cl)c(Cl)nc(Cl)c2=O)cc1,17,0.9,2.5*,1,4.9*
O=C(O)c1sc2cc(C(F)(F)F)cnc2c1-c1cccs1,-3,1,nt,1.2,nt
COC(=O)Cn1c(=NC(=O)c2ccc(OC)cc2)sc2cc(OC)ccc21,-4,0.9,78,0.9,90
CCOC(=O)c1cnc2c(C(=O)OC)cccc2c1NCc1cccnc1,24,0.9,nt,1,nt
COC(=O)c1ccc(C(NC(=O)OCc2ccccc2)/C(F)=C/[C@@H](C)C(=O)NCc2ccc(OC)c(OC)c2)cc1 (some centres not stated),1,1,15,1,25
O=C(N/N=C/C=C/c1ccccc1)c1n[nH]c2c1CCC2,6,1.1,29,1.2,25
